Consider 3 compounds from publication PMC11529822 (Lab on a Chip, 2024).

Data set [1] in a line: Tissue chip liver compartment: viability of HepG2/C3A cells in collagen. In kind it is cell-based, human. To be noted: human. The essentials:
(§1)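 Tumour compartment: MDA-MB-231 spheroids (10 × 10^3 cells, formed 4 days before seeding) in 3.5 mg mL−1 collagen. Liver (HepG2/C3A) and stroma (HS-5) compartments: 15 × 10^3 single cells in the same collagen. Medium 1:1 EMEM:DMEM under rocker-driven gravity flow. Test compound medium from day 1, replenished every 2 days, 5 days total. Four concentrations including control, 2–4 replicates; single-dose runs at 50 μM. PrestoBlue 15% v/v, 1 h, ex 560/em 590 nm; AUC computed.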

Data set [2] in a line: Tissue chip bone marrow stroma compartment: viability of HS-5 cells in collagen. In kind it is cell-based, human. More on the design: AUC HS-5: unit not given beside the values. As to conditions: human. The essentials: as §1
For data set [3], the system named is MDA-MB-231, HepG2/C3A and HS-5 cells. The experiment in a line: Tissue chip dose response, summary across all three compartments. The data set is classed as cell-based. To be noted: Homo sapiens, read-out: IC50 values across all compartments. The essentials:
as §1

The test system of data set [4] is MDA-MB-231 breast cancer cells. The data set is classed as cell-based, human. To be noted: for IC50: Homo sapiens, MDA-MB-231, read-out: IC50 MDA-MB-231; for AUC MDA-MB-231: area under the dose-response curve, tissue chip, tumor compartment. The essentials:
as §1

Another data set deals with HepG2/C3A liver cells. The data set can be described thus: Tissue chip liver compartment: viability of HepG2/C3A cells in collagen. In kind it is cell-based, human. To be noted: for IC50: Homo sapiens, HepG2/C3A, read-out: IC50 HepG2/C3A; for AUC HepG2/C3A: area under the dose-response curve, tissue chip, liver compartment. The essentials: as §1
The subject of data set [5] is HS-5 bone marrow stromal cells. The data set can be described thus: Tissue chip bone marrow stroma compartment: viability of HS-5 cells in collagen. In kind it is cell-based, human. More on the design: AUC HS-5: unit not given beside the values. To be noted: for IC50: Homo sapiens, HS5, read-out: IC50 HS-5; for AUC HS-5: area under the dose-response curve, tissue chip, bone marrow stroma compartment. The essentials: as §1

Consider `O=c1[nH]cc(F)c(=O)[nH]1` [5-FU, 5-fluorouracil], for which the viability – broadly, a read-out of living cells in per cent, often relative to untreated cells – at 5 days, 50 μM amounted to 20% in data set [1] and 24% in data set [2]. In addition, the IC50 in data set [3] was in the range of 1000 to 10000 nM.
`COc1cccc2c1C(=O)c1c(O)c3c(c(O)c1C2=O)C[C@@](O)(C(=O)CO)C[C@@H]3O[C@H]1C[C@H](N)[C@H](O)[C@H](C)O1` [Doxorubicin, doxorubicin]: in data set [4], the IC50 is 5.5 nM and the “AUC MDA-MB-231” value is 0.47. Besides, in the data set with HepG2/C3A liver cells, the IC50 worked out at 231 nM and the “AUC HepG2/C3A” value worked out at 0.72. Moreover, in data set [5], the IC50 was determined as 4.6 nM and the “AUC HS-5” value stood at 0.45.
Take `CC(=O)Nc1cccc(-n2c(=O)n(C3CC3)c(=O)c3c(Nc4ccc(I)cc4F)n(C)c(=O)c(C)c32)c1` [Trametinib, trametinib]: in data set [4], the IC50 stood at 0.06 nM and the “AUC MDA-MB-231” value was 0.63. In the data set on HepG2/C3A liver cells, the IC50 worked out at 12.2 nM and the “AUC HepG2/C3A” value is reported as 0.75. In addition, in data set [5], the IC50 was over 1000 nM and the “AUC HS-5” value is recorded as 0.98.
